Compound activity (PubChem)
Rpn11 inh: blocks the human proteasome subunit Rpn11; O00487; human 26S proteasome, Ub4-pepOG fluorescence polarization; 20S core pre-blocked with epoxomicin; inhibition, % at 20 µM; actives 0.59% (n = 360,000);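 active = inhibition at 20 µM, scaled to each plate's controls, above about 33%, limit read from the data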
CSN deneddyl inh: blocks human CSN-mediated cullin deneddylation | Q92905 | Purified CSN, SCF-Nedd8-OG deneddylation, fluorescence polarization | inhibition, % at 12.5 µM | actives 0.38% (n = 360,000) | AID 651999;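 active = pattern-corrected inhibition above about 35%, with an unprinted fluorescence ratio check between 0.5 and 1.5, limit read from the data, passing the limit was not always enough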;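 note: 0% = enzyme with substrate and 100% = substrate without enzyme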
Target sequence (Q92905 whole entry, looked up, one chain of several): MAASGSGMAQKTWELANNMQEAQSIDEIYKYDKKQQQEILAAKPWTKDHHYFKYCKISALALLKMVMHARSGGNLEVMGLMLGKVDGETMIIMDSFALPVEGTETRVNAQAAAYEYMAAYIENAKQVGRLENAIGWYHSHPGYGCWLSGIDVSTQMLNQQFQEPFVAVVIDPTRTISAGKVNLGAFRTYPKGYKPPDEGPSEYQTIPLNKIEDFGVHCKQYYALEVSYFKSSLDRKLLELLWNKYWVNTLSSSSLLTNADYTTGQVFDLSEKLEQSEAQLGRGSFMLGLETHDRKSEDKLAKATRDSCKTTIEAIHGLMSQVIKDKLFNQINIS
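test system = HEK293T-derived human Csn5 enzyme | amount = 0.24 nM Csn5 enzyme, final concentration | medium = Tris/NaCl/DTT buffer, pH 7.5 | schedule = 90 min reaction at room temperature | signal = FP | evaluation = inhibition of Csn5 cleavage, % | compound dosing = single dose of 12.5 µM compound with 0.25% DMSO | probe or stimulus = 10 nM SCFSkp2-Nedd8OG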
Myeloid diff 2: promotes myeloid progenitor differentiation; ER-HoxA9 myeloid progenitors, lysozyme-GFP differentiation, flow cytometry; calls only at 10 µM; actives 1% (n = 360,000); AID 624256;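 active = normalized GFP-positive differentiation at or above the plate's own cutoff, the solvent-only control mean plus 3 SD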;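 note: cells exposed to compound for four days before flow analysis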
TPT1 inh: blocks Candida albicans tRNA 2'-phosphotransferase. recombinant caTPT1, FP RNA substrate dephosphorylation. inhibition, % at 5 µM. actives 0.81% (n = 300,000). AID 1962;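 active = inhibition above the mean of all tested compounds plus 3 SD, set per screening campaign, cut at about 24% in these data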;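 note: plate controls were DMSO alone for no effect and ferristatin control at 100 nM for full effect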
HNF4A DNA FP: change in binding of human HNF4 alpha to DNA; P41235; HNF4a-FITC DNA binding, fluorescence polarization, 1 h; activity change, % at 10 µM; actives 0.3% (n = 360,000); in the data active = activity change above about 30%, passing the limit was not always enough
Rpn11 inh conf: Rpn11 inhibition confirmation, single concentration; purified human 26S proteasome, Ub4-pepOG fluorescence polarization; proteasome pretreated with epoxomicin; shares compounds with Rpn11 inh; actives 29% (n = 1,900); inhibition, % at 20 µM
MMP-2 inh: blocks human MMP-2, flagging nonselective RPN11 hits. shares compounds with Rpn11 inh. recombinant MMP-2, FRET peptide cleavage fluorescence. inhibition, % at 20 µM. actives 4% (n = 1,900);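 note: human MMP-2 activated beforehand with APMA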
Thrombin FP: thrombin (bovine) inhibition counter-screen | actives 13% (n = 1,900) | inhibition, % at 20 µM | bovine thrombin cleavage of Ub4-pepOG, fluorescence polarization | shares compounds with Rpn11 inh;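 active = mean inhibition at least 40% at 20 µM, or signal 3 deviations below plate average, so some actives read negative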;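 note: plate controls were thrombin with DMSO for no effect and buffer wells lacking thrombin for full effect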
* marks the source's active call; other numbers are inactive results; i = inactive; ? = inconclusive; / = not tested or not shown. In the library only some 2.3% were active in any assay of this set; here they are far more common. Cut-off read from the data, not from the text of the source, unless noted: active = inhibition above about 40%; inactive = the rest.

SMILES	Rpn11 inh	CSN deneddyl inh	Myeloid diff 2	TPT1 inh	HNF4A DNA FP	Rpn11 inh conf	MMP-2 inh	Thrombin FP
Cc1cc(C)c2c(N)c(C(=O)N/N=C/c3cccs3)sc2n1	95.1*	11.0	i	11.7	37.6	58.5*	-11.9	40.8*
COc1cccc(-c2cnc(C(O)c3ccc(OC)c(F)c3)[nH]2)c1 (stereo not drawn)	4.3	-2.3	i	/	1.9	/	/	/
CCOc1cc(/C=C2\C(=N)N3N=C(S(=O)(=O)CC)SC3=NC2=O)ccc1OC(=O)c1ccco1	34.7	12.2	i	8.6	9.6	/	/	/
COc1ccc(N/C(C)=C/C(=O)c2ccccc2)cc1	7.3	-8.6	i	0.5	0.9	/	/	/
O=C(Nc1ccccc1-c1nc2ccccc2[nH]1)c1ccc(S(=O)(=O)N2CCCCC2)cc1	-0.7	5.0	i	/	-1.2	/	/	/
COc1ccc(/C=N/NC(=O)CCSc2nc3ccccc3s2)cc1	-2.7	-0.2	i	-1.5	-0.8	/	/	/
Clc1cccc(Cc2c(-c3cccc(Br)c3)nc3ccc(Br)cn23)c1	25.1	6.8	i	/	11.6	/	/	/
Oc1ccc(Cl)cc1/C=C/c1ccc2cccc(O)c2n1	1.9	1.9	i	/	4.3	/	/	/
CCC(=O)Nc1cc(-c2nn(C)c(=O)c3ccccc23)ccc1OC	0.8	-3.2	i	-3.4	4.6	/	/	/
COc1ccc(NS(=O)(=O)c2ccc(C)c(NC(=O)CN3C(=O)NC4(CCCC4)C3=O)c2)cc1	82.6*	109.5*	i	/	40.0	76.3*	-132.4	4.3
COc1ccc(CC(=O)Nc2ccc(-c3noc(-c4ccc(Cl)cc4)n3)cc2)cc1	97.8*	1.2	i	-2.1	12.5	-1.5	-28.9	-15.6
CC(=O)c1cccc(NS(=O)(=O)N(C)C)c1	127.6*	-0.5	i	1.2	50.1*	-2.1	-4.0	-6.8
Cc1ccccc1-c1cc2nc(NCc3ccccc3F)n(C)c(=O)c2s1	0.1	-0.1	i	/	-3.3	/	/	/
CCOc1ccc(/C=C2/SC(=S)N(CCC(=O)Nc3ccc(C(=O)O)cc3)C2=O)cc1	78.7*	24.2	i	-5.8	-2.4	-9.6	-2.0	1.7
CCOC(=O)C1CCCN(C2=NC(=O)/C(=C/c3ccc(O)c(OC)c3)S2)C1 (stereo not drawn)	76.4*	18.9	i	20.1	9.8	43.0*	-30.0	26.3
COC(=O)c1ccc(NC(=O)Cn2nc(-c3ccncc3)nc2SCC(=O)Nc2nccs2)cc1	33.7*	7.5	i	9.4	8.5	22.2	-14.5	6.8
Cc1ccc(-n2nnc3c(=O)n(CC(=O)NCc4ccccc4)cnc32)cc1	43.0*	10.6	i	-2.1	5.2	48.6*	25.9	-19.5
NS(=O)(=O)c1ccc2nc(NC(=O)Nc3ccc(F)cc3)sc2c1	66.8*	23.5	?	10.1	42.9*	33.0	1.3	22.7
CCn1cc(C(=O)NC(C)C2CC3CCC2C3)cn1 (stereo not drawn)	-6.5	-2.9	i	2.3	-0.6	/	/	/
O=C(CCCN1C(=O)/C(=C/c2cccs2)SC1=S)Nc1ccccn1	3.9	5.9	i	-0.5	2.2	/	/	/
COC(=O)[C@]12CCCCC=C1N(CCC1=CCCCC1)C(=O)[C@H](CC(=O)NCC13CC4CC(CC(C4)C1)C3)C2	/	-2.0	i	/	7.0	/	/	/
Cc1cc(/C=C2\C(=N)N3C(SCc4ccccc4)=NSC3=NC2=O)c(C)n1Cc1ccccc1	43.8*	4.9	i	5.7	17.4	-1.5	-27.5	-36.5
CC(=O)C1=C(C)NC(SCc2ccc(C#N)cc2)=C(C#N)C1c1ccco1 (stereo not drawn)	8.8	8.8	i	-1.2	-8.1	/	/	/
c1ccc(Cn2ncc3c(N4CCCCC4)ncnc32)cc1	0.5	3.6	i	-6.3	4.7	/	/	/
CCCCC(CC)CNC(=O)C(=O)c1ccccc1NC(C)=O (stereo not drawn)	40.8*	-0.5	i	1.6	2.3	-12.3	-48.6	-20.6
